Test results as given in ChEMBL document CHEMBL1629663, “Postantibiotic effects of telavancin against 16 gram-positive organisms” (Antimicrob Agents Chemother, 2009).
In brackets after ≈: the same amount, converted by molar mass.

What was measured:
Enterococcus faecium = assay: Antimicrobial activity against Enterococcus faecium HMC 588 assessed as time required to induce sub-MIC effect at 0.4 times MIC exposed for 2 hrs by plate counting method; assay type: functional
Method in brief: (§1)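 Unexposed Mueller-Hinton broth cultures (about 5 × 10^6 CFU/ml, 35°C) were handled as in the PA-SME set but without the 10× MIC pre-exposure. They were diluted 1:1,000, then given telavancin at final 0.2, 0.3 or 0.4× MIC, with a drug-free control. Viable counts were taken every 2 h until McFarland no. 1 turbidity. Effect duration comes from log10 CFU/ml-time plots; two separate experiments with new inocula.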

Staphylococcus aureus [1] = assay: Antimicrobial activity against vancomycin-intermediate-, methicillin-resistant Staphylococcus aureus 1984 assessed as time required to induce sub-MIC effect at 0.4 times MIC […] by plate counting method; assay type: functional
Method in brief: (§2)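 SME, viable plate count method: no prior drug exposure. About 5 × 10^6 CFU/ml in Mueller-Hinton broth at 35°C received 0.2, 0.3 or 0.4× MIC, alongside a drug-free tube. Counts were taken at the start, then every 2 h until McFarland no. 1 turbidity, as log10 CFU/ml against time. Two separate experiments, each with a new inoculum.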

Staphylococcus aureus [2] = assay: Antimicrobial activity against vancomycin-susceptible-, methicillin-resistant Staphylococcus aureus ATCC 33591 assessed as time required to induce sub-MIC effect at 0.4 times MIC exposed for 2 hrs by plate counting method; assay type: functional
Method in brief: (§3)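 Sub-MIC effect: cultures not preexposed to drug were diluted and handled as in the PA-SME procedure in Mueller-Hinton broth with final 0.2, 0.3 or 0.4× MIC, plus a drug-free control. Viable plate counts were taken every 2 h until McFarland 1 turbidity. Duration was derived from growth curves. Two experiments were run, each with a new inoculum.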

Streptococcus agalactiae [3] = assay: Antimicrobial activity against Streptococcus agalactiae HMC 5 assessed as time required to induce sub-MIC effect at 0.4 times MIC exposed for 2 hrs by plate counting method; assay type: functional; method in brief: as §1
Staphylococcus aureus [4] = assay: Antimicrobial activity against vancomycin-intermediate-, methicillin-resistant Staphylococcus aureus 1984 assessed as time required to induce sub-MIC effect at 0.2 times MIC […] by plate counting method; assay type: functional; method in brief: as §2
Streptococcus pyogenes = assay: Antimicrobial activity against Streptococcus pyogenes HMC 414 assessed as time required to induce post antibiotic sub-MIC effect at 0.2 times MIC pre-exposed to Telavancin for 2 hrs by plate counting method; assay type: functional; conditions: in the assay text read “for 1 hr” for “for 2 hrs”
Method in brief: (§4)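 Mueller-Hinton broth cultures of about 5 × 10^6 CFU/ml were pre-exposed to telavancin at 10× MIC for 1 h at 35°C, then diluted 1:1,000. Telavancin was re-added to final 0.2, 0.3 or 0.4× MIC, alongside a drug-free tube. Viable counts were taken before exposure, after dilution, then every 2 h until McFarland no. 1 turbidity. Duration comes from log10 CFU/ml-versus-time plots; two separate experiments with fresh inocula.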

[5] = Protein binding healthy human serum; assay type: ADME, cell-free; conditions: read-out: PB
Staphylococcus aureus [6] = assay: Antimicrobial activity against vancomycin-intermediate-, methicillin-resistant Staphylococcus aureus 1984 assessed as time required to induce sub-MIC effect at 0.3 times MIC exposed for 2 hrs by plate counting method; assay type: functional; method in brief: as §2
Enterococcus faecalis [7] = assay: Antimicrobial activity against Enterococcus faecalis HMC 571 by microdilution method; assay type: functional
Enterococcus faecalis [8] = assay: Antimicrobial activity against Enterococcus faecalis ATCC 29212 by microdilution method; assay type: functional
Streptococcus agalactiae [9] = assay: Antimicrobial activity against Streptococcus agalactiae HMC 5 assessed as time required to induce post antibiotic sub-MIC effect at 0.3 times MIC […] by plate counting method; assay type: functional; method in brief: as §4
Staphylococcus aureus [10] = assay: Antimicrobial activity against vancomycin-resistant-, methicillin-resistant Staphylococcus aureus 510 assessed as time required to induce sub-MIC effect at 0.2 times MIC exposed for 2 hrs by plate counting method; assay type: functional; method in brief: as §3
Staphylococcus aureus [11] = assay: Antimicrobial activity against vancomycin-intermediate-, methicillin-resistant Staphylococcus aureus 770 assessed as time required to induce sub-MIC effect at 0.3 times MIC exposed for 2 hrs by plate counting method; assay type: functional; method in brief: as §2
Staphylococcus aureus [12] = assay: Antimicrobial activity against heterogenous vancomycin-intermediate-, methicillin-resistant Staphylococcus aureus 873 assessed as time required to induce post antibiotic sub-MIC effect at 0.3 times MIC […] by plate counting method; assay type: functional
Method in brief: (§5)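 PAE was first induced with 10× MIC for 1 h at 35°C (inoculum about 5 × 10^6 CFU/ml, Mueller-Hinton broth) and ended by 1:1,000 dilution. Cultures were then split and given 0.2, 0.3 or 0.4× MIC, with one tube left without drug. Viable counts were taken before exposure, after dilution, then every 2 h until McFarland no. 1 turbidity. Two separate experiments, each with a new inoculum.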

Staphylococcus aureus [13] = assay: Antimicrobial activity against vancomycin-intermediate-, methicillin-resistant Staphylococcus aureus 1287 assessed as post-antibiotic effect at 10 times MIC pre-exposed to Telavancin for 1 hr by plate counting method; assay type: functional
Method in brief: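 Viable plate count method in Mueller-Hinton broth. Direct colony suspension inoculum of about 5 × 10^6 CFU/ml was exposed to 10× MIC for 1 h at 35°C in a shaking water bath, then diluted 1:1,000 to remove drug. Counts were taken before exposure, at 0 h, then every 2 h until McFarland no. 1 turbidity. PAE = T − C, the time to a 1 log10 rise versus an unexposed growth control.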

Streptococcus agalactiae [14] = assay: Antimicrobial activity against Streptococcus agalactiae HMC 5 assessed as post-antibiotic effect at 10 times MIC pre-exposed to Telavancin for 1 hr by plate counting method; assay type: functional
Method in brief: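 Organisms were suspended in Mueller-Hinton broth from overnight blood agar colonies at about 5 × 10^6 CFU/ml. Cultures were exposed to telavancin at 10× MIC for 1 h at 35°C in a shaking water bath, then diluted 1:1,000 to remove the drug, with an untreated growth control. Viable counts were taken before exposure, at 0 h, then every 2 h until McFarland no. 1 turbidity. PAE = T − C, the time to a 1 log10 rise. Two experiments.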

Staphylococcus aureus [15] = assay: Antimicrobial activity against vancomycin-intermediate-, methicillin-resistant Staphylococcus aureus 770 by microdilution method; assay type: functional
Staphylococcus aureus [16] = assay: Antimicrobial activity against vancomycin-intermediate-, methicillin-resistant Staphylococcus aureus 555 assessed as time required to induce post antibiotic sub-MIC effect at 0.3 times MIC […] by plate counting method; assay type: functional; method in brief: as §5
Staphylococcus aureus [17] = assay: Antimicrobial activity against vancomycin-susceptible-, methicillin-resistant Staphylococcus aureus 1130 assessed as time required to induce post antibiotic sub-MIC effect at 0.4 times MIC […] by plate counting method; assay type: functional
Method in brief: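 After 1 h preexposure to 10× MIC at 35°C and 1:1,000 dilution, cultures were split, and drug was re-added to final 0.2, 0.3 or 0.4× MIC, with a drug-free tube. Viable counts were taken every 2 h until McFarland 1 turbidity. Duration was derived from log10 CFU/ml versus time curves. Two experiments were run, each with a new inoculum.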

Staphylococcus aureus [18] = assay: Antimicrobial activity against vancomycin-intermediate-, methicillin-resistant Staphylococcus aureus 1287 assessed as time required to induce sub-MIC effect at 0.2 times MIC […] by plate counting method; assay type: functional; method in brief: as §2
Staphylococcus aureus [19] = assay: Antimicrobial activity against heterogenous vancomycin-intermediate-, methicillin-resistant Staphylococcus aureus 873 assessed as time required to induce sub-MIC effect at 0.2 times MIC […] by plate counting method; assay type: functional; method in brief: as §2
Staphylococcus aureus [20] = assay: Antimicrobial activity against vancomycin-intermediate-, methicillin-resistant Staphylococcus aureus 1984 by microdilution method; assay type: functional

CCCCCCCCCCNCCN[C@@]1(C)C[C@H](O[C@H]2[C@H](Oc3c4cc5cc3Oc3ccc(cc3Cl)[C@@H](O)[C@@H](NC(=O)[C@@H](CC(C)C)NC)C(=O)N[C@@H](CC(N)=O)C(=O)N[C@H]5C(=O)N[C@H]3C(=O)N[C@H](C(=O)N[C@H](C(=O)O)c5cc(O)c(CNCP(=O)(O)O)c(O)c5-c5cc3ccc5O)[C@H](O)c3ccc(c(Cl)c3)O4)O[C@H](CO)[C@@H](O)[C@@H]2O)O[C@@H](C)[C@H]1O [TELAVANCIN]
PAE (Enterococcus faecium): 8.8 h
PAE (Staphylococcus aureus [1]): 10 h
PAE (Staphylococcus aureus [2]): 2.3 h
PAE (Streptococcus agalactiae [3]): > 10.7 h
PAE (Staphylococcus aureus [4]): 1 h
PAE (Streptococcus pyogenes): 8.7 h
fraction unbound [5]: ≤ 0.1
PAE (Staphylococcus aureus [6]): 2.6 h
MIC (Enterococcus faecalis [7]): 0.25 µg/mL (≈ 0.142 µM)
MIC (Enterococcus faecalis [8]): 0.25 µg/mL (≈ 0.142 µM)
PAE (Streptococcus agalactiae [9]): 4.7 h
PAE (Staphylococcus aureus [10]): 1.9 h
PAE (Staphylococcus aureus [11]): 0.8 h
PAE (Staphylococcus aureus [12]): 4.8 h
PAE (Staphylococcus aureus [13]): 1.2 h
PAE (Streptococcus agalactiae [14]): 0.4 h
MIC (Staphylococcus aureus [15]): 0.25 µg/mL (≈ 0.142 µM)
PAE (Staphylococcus aureus [16]): 10.3 h
PAE (Staphylococcus aureus [17]): > 10 h
PAE (Staphylococcus aureus [18]): 0 h
PAE (Staphylococcus aureus [19]): 0 h
MIC (Staphylococcus aureus [20]): 0.25 µg/mL (≈ 0.142 µM)
